Data published in ChEMBL document CHEMBL4616692, “Structure-Guided Optimization of Replication Protein A (RPA)-DNA Interaction Inhibitors” (ACS Med Chem Lett, 2020).
The source made the active and inactive calls. No cut-off for these calls is given here.

Legend:
Homo sapiens = organism: Homo sapiens; assay: Inhibition of 5'[32P]-labeled 34 base ssDNA binding to SUMO-His6-tagged RPA DBD A/B domain (181-432 residues) (unknown origin) expressed in Escherichia coli BL21 (DE3) cells preincubated for 30 mins followed by labeled DNA addition and measured after 5 mins by electrophoretic mobility shift assay
[1] = Inhibition of 5'[32P]-labeled 34 base ssDNA binding to recombinant full length human RPA expressed in Escherichia coli cells preincubated for 30 mins followed by labeled DNA addition and measured after 5 mins by electrophoretic mobility shift assay
Procedure, shortened: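 Purified heterotrimeric human RPA without tags or modifications, binding to ssDNA read by EMSA. […] IC50 is the mean of at least three independent experiments, reported as mean ± SD.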

Salmon testes DNA = assay: Displacement of SYBR-green from salmon sperm DNA assessed as DNA intercalation by measuring reduction in fluorescence at 5 to 20 uM after 5 mins by fluorescent intercalator displacement assay; assay type: nucleic-acid assay; conditions: Salmonidae
Procedure, shortened: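 Sybr-green intercalator bound to DNA. Displacement was read as a fall in fluorescence across a range of compound concentrations. Doxorubicin served as the positive control.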

[2] = Aqueous solubility of compound in unbuffered H2O at pH 7 by absorbance spectroscopy based LC-MS analysis; assay type: physicochemical; conditions: buffer
Procedure, shortened: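 Aqueous solubility was measured in three independent determinations and reported as mean and SD.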

[3] = Irreversible inhibition of RPA (unknown origin); design: species or system Homo sapiens
[4] = Drug uptake in human H460 cells at 20 uM incubated for 4 hrs by LC-MS analysis; assay type: ADME, cell-based; conditions: nci-h460, 4 h
Procedure, shortened: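 H460 NSCLC cells. Individual points come from three independent determinations and are reported as mean and SD.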

Compound: CCOc1ccc2cc(C3CC(c4ccc(-c5ccco5)cc4)=NN3C(=O)CCCC(=O)O)c(Cl)nc2c1 (stereo not given)
- inhibition (Homo sapiens): Active
- IC50 ([1]; read-out: IC50): 2.1 µM
- inhibition (Salmon testes DNA): inactive

Compound: CCOc1ccc2cc(C3CC(c4ccc(-c5ccc(C(F)(F)F)nc5)cc4)=NN3C(=O)CCCC(=O)O)c(Cl)nc2c1 (stereo not given)
- IC50 ([1]; read-out: IC50): 4.3 µM
- solubility [2]: Soluble

Compound: CC1(C)[C@@H]2CC[C@@]1(C)[C@H](OC(=O)CBr)C2
- IC50 [3]: 16 µM

Compound: CCOc1ccc2cc(C3CC(c4ccc(I)cc4)=NN3C(=O)CCCC(=O)NCCN3CCOCC3)c(Cl)nc2c1 (stereo not given)
- IC50 ([1]; read-out: IC50): 10.5 µM

Compound: CCOc1ccc2cc(C3CC(c4ccc(Br)cc4)=NN3C(=O)CCC(=O)O)c(Cl)nc2c1 (stereo not given)
- IC50 ([1]; read-out: IC50): 38 µM

Compound: CCOc1ccc2cc(C3CC(c4ccc(-c5ccc(Br)nc5)cc4)=NN3C(=O)CCCC(=O)O)c(Cl)nc2c1 (stereo not given)
- inhibition (Homo sapiens): Active
- IC50 ([1]; read-out: IC50): 1 µM
- inhibition (Salmon testes DNA): inactive

Compound: CCOc1ccc2cc(C3CC(c4ccc(-c5ccc(Cl)nc5)cc4)=NN3C(=O)CCCC(=O)O)c(Cl)nc2c1 (stereo not given)
- inhibition (Homo sapiens): Active
- IC50 ([1]; read-out: IC50): 1.6 µM
- Drug uptake [4]: Active
- inhibition (Salmon testes DNA): inactive
- solubility [2]: Soluble

Compound: CCOc1ccc2cc(C3CC(c4ccc([N+](=O)[O-])cc4)=NN3C(=O)CCCC(=O)O)c(Cl)nc2c1 (stereo not given)
- IC50 ([1]; read-out: IC50): > 25 µM

Compound: CCOc1ccc2cc(C3CC(c4ccc(N)cc4)=NN3C(=O)CCCC(=O)O)c(Cl)nc2c1 (stereo not given)
- IC50 ([1]; read-out: IC50): 2.3 µM
- inhibition (Salmon testes DNA): inactive

Compound: CCOc1ccc2cc(C3CC(c4ccc(O)cc4)=NN3C(=O)CCCC(=O)O)c(Cl)nc2c1 (stereo not given)
- IC50 ([1]; read-out: IC50): > 25 µM

Compound: CCOc1ccc2cc(C3CC(c4ccc(-c5ccc(F)nc5)cc4)=NN3C(=O)CCCC(=O)NCCCN3CCOCC3)c(Cl)nc2c1 (stereo not given)
- IC50 ([1]; read-out: IC50): 2.3 µM
- Drug uptake [4]: Active
- solubility [2]: Soluble

Compound: CCOc1ccc2cc(C3CC(c4ccc(OC(=O)N5CCOCC5)cc4)=NN3C(=O)CCCC(=O)O)c(Cl)nc2c1 (stereo not given)
- IC50 ([1]; read-out: IC50): > 25 µM

Compound: C=CC(=O)Oc1ccc(C2=NN(C(=O)CCCC(=O)O)C(c3cc4ccc(OCC)cc4nc3Cl)C2)cc1 (stereo not given)
- IC50 ([1]; read-out: IC50): 8.9 µM

Compound: CCOc1ccc2cc(C3CC(c4ccc(-c5ccoc5)cc4)=NN3C(=O)CCCC(=O)O)c(Cl)nc2c1 (stereo not given)
- IC50 ([1]; read-out: IC50): 6.7 µM

Compound: CCOc1ccc2cc(C3CC(c4ccc(Br)cc4)=NN3C(=O)CCCC(=O)O)c(Cl)nc2c1 (stereo not given)
- IC50 ([1]; read-out: IC50): 19.2 µM
- solubility [2]: Soluble

Compound: CCOc1ccc2cc(C3CC(c4ccc(I)cc4)=NN3C(=O)CCCC(=O)O)c(Cl)nc2c1 (stereo not given)
- IC50 ([1]; read-out: IC50): 15.3 to 18 µM
- Drug uptake [4]: Not Active
- solubility [2]: Soluble

Compound: CCOc1ccc2cc(C3CC(c4ccc(I)cc4)=NN3c3cccc(C(=O)O)c3)c(Cl)nc2c1 (stereo not given)
- IC50 [1]: Not Active

Compound: CCOc1ccc2cc(C3CC(c4ccc(-c5ccc(Cl)nc5)cc4)=NN3C(=O)CCCC(=O)NCCCN3CCOCC3)c(Cl)nc2c1 (stereo not given)
- IC50 ([1]; read-out: IC50): 4 µM
- Drug uptake [4]: Active
- inhibition (Salmon testes DNA): inactive
- solubility [2]: Soluble

Compound: CCOc1ccc2cc(C3CC(c4ccc(-c5cnoc5)cc4)=NN3C(=O)CCCC(=O)O)c(Cl)nc2c1 (stereo not given)
- inhibition (Homo sapiens): Active
- IC50 ([1]; read-out: IC50): 1.7 µM

Compound: CCOc1ccc2cc(C3CC(c4ccc(I)cc4)=NN3C(=O)CCCC(=O)N3CCOCC3)c(Cl)nc2c1 (stereo not given)
- IC50 ([1]; read-out: IC50): 6.6 µM

Compound: CCOc1ccc2cc(C3CC(c4ccc(Br)cc4)=NN3C(=O)CCCC(=O)NCCCN3CCOCC3)c(Cl)nc2c1 (stereo not given)
- IC50 ([1]; read-out: IC50): 10 µM
- solubility [2]: Soluble

Compound: CCOc1ccc2cc(C3CC(c4ccc(-c5ccc(C(F)(F)F)nc5)cc4)=NN3C(=O)CCCC(=O)NCCCN3CCOCC3)c(Cl)nc2c1 (stereo not given)
- IC50 ([1]; read-out: IC50): 5.8 µM
- Drug uptake [4]: Active
- solubility [2]: Soluble

Compound: CC1(C)[C@@H]2CC[C@@]1(C)[C@H](OC(=O)CI)C2
- IC50 [3]: 10 µM

Compound: CCOC(=O)CCCC(=O)N1N=C(c2ccc(I)cc2)CC1c1cc2ccc(OCC)cc2nc1Cl (stereo not given)
- IC50 [1]: Not Active

Compound: CCOc1ccc2cc(C3CC(c4ccc(-c5ccc(F)nc5)cc4)=NN3C(=O)CCCC(=O)O)c(Cl)nc2c1 (stereo not given)
- IC50 ([1]; read-out: IC50): 2.6 µM
- solubility [2]: Soluble

Compound: COc1cccc2c1C(=O)c1c(O)c3c(c(O)c1C2=O)C[C@@](O)(C(=O)CO)C[C@@H]3O[C@H]1C[C@H](N)[C@H](O)[C@H](C)O1
- inhibition (Salmon testes DNA): Dose-dependent effect

Compound: CCOc1ccc2cc(C3CC(c4ccc(-c5ccc(N6CCOCC6)cc5)cc4)=NN3C(=O)CCCC(=O)O)c(Cl)nc2c1 (stereo not given)
- inhibition (Homo sapiens): Active
- IC50 ([1]; read-out: IC50): 3.1 µM

Compound: CCOc1ccc2cc(C3CC(c4ccc(I)cc4)=NN3C(=O)CCCC(=O)NCCCN3CCOCC3)c(Cl)nc2c1 (stereo not given)
- IC50 ([1]; read-out: IC50): 4.9 µM
- Drug uptake [4]: Active
- inhibition (Salmon testes DNA): inactive
- solubility [2]: Soluble
